Test results reported in PMC5548968 (Clinical cancer research : an official journal of the …, 2016).

Experiments:
[1] = test system: 395 wild-type human kinases; assay: DiscoverRx KINOMEscan ATP site dependent competition binding assay, kinase panel; conditions: 1μM compound
[2] = molecular target: T1, ITK (Homo sapiens, UniProt Q08881); assay: DiscoverRx KINOMEscan competition binding assay, ITK; conditions: 1μM compound
T1 sequence (Q08881 1-620): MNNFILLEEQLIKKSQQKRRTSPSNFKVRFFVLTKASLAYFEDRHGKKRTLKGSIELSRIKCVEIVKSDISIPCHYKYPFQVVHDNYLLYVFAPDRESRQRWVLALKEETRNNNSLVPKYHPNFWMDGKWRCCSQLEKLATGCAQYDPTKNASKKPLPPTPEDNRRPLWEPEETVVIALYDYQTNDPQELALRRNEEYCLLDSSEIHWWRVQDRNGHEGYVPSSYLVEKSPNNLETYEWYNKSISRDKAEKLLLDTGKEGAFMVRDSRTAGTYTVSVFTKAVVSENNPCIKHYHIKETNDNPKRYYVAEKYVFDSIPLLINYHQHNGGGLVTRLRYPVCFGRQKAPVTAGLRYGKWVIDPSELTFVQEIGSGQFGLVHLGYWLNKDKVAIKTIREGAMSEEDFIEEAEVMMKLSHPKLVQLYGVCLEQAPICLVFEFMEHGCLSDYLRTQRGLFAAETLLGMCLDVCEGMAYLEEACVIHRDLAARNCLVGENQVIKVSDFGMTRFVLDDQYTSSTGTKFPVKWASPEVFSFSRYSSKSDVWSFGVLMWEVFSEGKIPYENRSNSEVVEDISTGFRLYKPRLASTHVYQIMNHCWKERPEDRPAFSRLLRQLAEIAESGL

[3] = test system: BCR signaling (CD69 expression); format: in vivo, C57BL/6 mice; conditions: for effective dose (CD69 expression): oral gavage 0.1 to 30mg/kg, splenocytes 3 hours after dose, anti-IgM 18 h
Summary of the method: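 Female C57BL/6 mice (5/group/dose) were gavaged with vehicle or test compound at 0.1–30mg/kg. Splenocytes were taken 3 hours later and stimulated with goat anti-mouse IgM at 10μg/mL for 18 hours (37°C, 5% CO2). After Fc blocking, cells were stained for CD19 and CD69, with 7-AAD to exclude dead cells. CD69 on >5,000 gated CD19+ cells per sample was measured by flow cytometry.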

[4] = test system: BCR stimulation by anti-IgM (CD69) in CLL patient MNCs; format: cell-based, human; conditions: 1μM pretreatment 3 hours, anti-IgM 18 h
[5] = test system: phospho-BTK(Y223); assay: in vitro phospho-flow in CLL patient MNCs, phospho-BTK; format: cell-based, human; conditions: 1μM, one hour
[6] = test system: phospho-S6(S235/236); assay: in vitro phospho-flow in CLL patient MNCs, phospho-S6; format: cell-based, human; conditions: 1μM, one hour
Summary of the method: (§1)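 Primary CLL patient MNCs (n=5 patients) were treated in culture with or without 1μM test compound for 1 hour. Cells were fixed in 4% paraformaldehyde, permeabilised in 90% methanol and stained for phospho-PLCγ2(Y759), phospho-S6(S235/236) or phospho-p65(S529) with isotype controls. Flow cytometry gave the percent of CLL cells positive for each readout.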

[7] = test system: phospho-p65(S529); assay: in vitro phospho-flow in CLL patient MNCs, phospho-NF-κB p65; format: cell-based, human; conditions: 1μM, one hour
Summary of the method: as §1

[8] = test system: phospho-PLCγ2(Y759); assay: NSG primary CLL xenograft model, pPLCγ2 in CLL cells from spleen; format: in vivo, NSG mice; conditions: drinking water 0.3 or 0.16mg/mL, three weeks
Summary of the method: (§2)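 Human CLL patient MNCs were Ficoll-isolated and viably frozen. They were transferred at 1 × 10^8 cells/mouse into busulfan-primed NSG mice. Drinking-water dosing (0.3 or 0.16mg/mL; 0.06mg/mL in select experiments) started day −1, with vehicle controls. After 3 weeks, splenocytes were sieved, ACK-lysed, fixed (4% paraformaldehyde), permeabilised (90% methanol) and stained for pPLCγ2(Y759), pERK(T202/Y204) or Ki-67 against isotype controls. Mice were averaged per patient and compared by paired t-test.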

[9] = test system: phospho-ERK(T202/Y204); assay: NSG primary CLL xenograft model, pERK in CLL cells from spleen; format: in vivo, NSG mice; conditions: drinking water 0.3 or 0.16mg/mL, three weeks
Summary of the method: as §2

[10] = test system: human CLL cells; assay: NSG primary CLL xenograft model, CLL cell proliferation; format: in vivo, NSG mice; conditions: drinking water, three weeks, spleen
Summary of the method: as §2

[11] = test system: human CLL cells; assay: NSG primary CLL xenograft model, tumor burden in the spleen; format: in vivo, NSG mice; conditions: drinking water, three weeks
Summary of the method: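 Spleen tumour burden in NSG mice engrafted with 1 × 10^8 primary CLL MNCs after busulfan priming. Mice got treated or vehicle drinking water from day −1 for 3 weeks. Homogenised, sieved, ACK-lysed splenocytes were surface-stained (CD45, CD19, CD3, CD5) and analysed by flow cytometry. Burden is the percentage of CLL cells among human CD45+ cells. Per-patient averages were compared by paired t-test.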

[12] = test system: human CLL cells; assay: NSG primary CLL xenograft model, circulating CLL cell count per μL blood; format: in vivo, NSG mice; conditions: drinking water, three weeks, whole blood
Summary of the method: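 Whole blood came from CLL-engrafted NSG mice after 3 weeks of treated or vehicle drinking water started at busulfan priming (day −1). Absolute human CLL cells (CD45+/CD19+/CD5+) per μL were counted by flow cytometry with counting beads. Values are averages of 2–5 mice per donor patient, compared by paired t-test.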

[13] = molecular target: murine BTK (Mus musculus, UniProt P35991); assay: BTK occupancy probe ELISA, TCL1 adoptive transfer model splenocytes; format: in vivo; conditions: 0.16mg/mL drinking water, one or four weeks
Chain of murine BTK (P35991 whole entry): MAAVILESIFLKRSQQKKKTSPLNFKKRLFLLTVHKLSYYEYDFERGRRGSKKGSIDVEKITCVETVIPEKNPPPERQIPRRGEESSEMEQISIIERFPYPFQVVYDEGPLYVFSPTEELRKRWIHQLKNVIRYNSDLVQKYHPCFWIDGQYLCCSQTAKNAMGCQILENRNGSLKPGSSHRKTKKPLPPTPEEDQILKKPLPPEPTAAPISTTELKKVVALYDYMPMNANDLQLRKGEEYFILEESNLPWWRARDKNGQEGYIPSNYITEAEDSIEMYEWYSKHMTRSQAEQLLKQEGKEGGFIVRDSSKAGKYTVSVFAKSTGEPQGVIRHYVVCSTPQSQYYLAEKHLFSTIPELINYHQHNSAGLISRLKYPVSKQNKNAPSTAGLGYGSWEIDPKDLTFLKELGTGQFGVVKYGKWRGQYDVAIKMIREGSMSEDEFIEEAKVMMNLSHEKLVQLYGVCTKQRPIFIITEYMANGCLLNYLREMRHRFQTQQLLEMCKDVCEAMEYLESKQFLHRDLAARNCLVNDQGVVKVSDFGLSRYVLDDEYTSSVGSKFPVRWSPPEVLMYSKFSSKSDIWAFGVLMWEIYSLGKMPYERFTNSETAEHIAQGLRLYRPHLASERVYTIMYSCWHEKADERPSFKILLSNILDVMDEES

[14] = test system: phospho-BTK(Y223); format: in vivo, C57BL/6 mice; conditions: 0.16mg/mL drinking water, one or four weeks, ex vivo anti-IgM
[15] = test system: phospho-PLCγ2(Y1217); format: in vivo, C57BL/6 mice; conditions: 0.16mg/mL drinking water, one or four weeks, ex vivo anti-IgM
Summary of the method: (§3)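 C57BL/6 recipients received 1 × 10^7 Eμ-TCL1 leukemic cells. Drinking water with 0.16mg/mL test compound or vehicle began once blood CD5+/CD19+ cells reached ≥10%. After 1 or 4 weeks, splenocytes were stimulated ex vivo with anti-IgM. Cells were stained for B220, CD3, pPLCγ2(Y1217) (n=7/group) or pS6(S235/236) (n=14/group). Median fluorescence was read in B220+CD3− cells as % change versus vehicle, by normalised unpaired t-test.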

[16] = test system: phospho-S6(S235/236); format: in vivo, C57BL/6 mice; conditions: 0.16mg/mL drinking water, one or four weeks, ex vivo anti-IgM
Summary of the method: as §3

[17] = test system: BTK; conditions: read-out: IC50 BTK; as previously reported; cited from earlier work
[18] = test system: ERBB4; conditions: read-out: concentration inhibiting ERBB4; biochemical kinase assays; cited from earlier work
[19] = test system: TEC; conditions: read-out: concentration inhibiting TEC; biochemical kinase assays; cited from earlier work
[20] = test system: kinases containing a conserved cysteine residue that aligns with the Cys481 in BTK; conditions: cited from earlier work

CC#CC(=O)N1CCC[C@H]1c1nc(-c2ccc(C(=O)Nc3ccccn3)cc2)c2c(N)nccn12 [acalabrutinib, Acalabrutinib]
binding across kinase panel [1]: Minimal binding outside of BTK | inhibition of ITK [2]: not significantly inhibited | effective dose (CD69 expression) [3]: 1.3 mg/kg | inhibition of BCR signaling (CD69 expression) compared with ibrutinib ([3]; oral, 1mg/kg and 3mg/kg): significantly more than ibrutinib | prevention of BCR stimulation by anti-IgM (CD69) [4]: significantly prevented BCR stimulation | median change in MFI of pBTK (autophosphorylation site) [5]: −15% | median change in phosphorylation of S6 [6]: −20% | median change in phosphorylation of NF-κB (p65) [7]: −26% | median change in phosphorylation of PLCγ2 vs vehicle [8]: −68% | median change in phosphorylation of ERK vs vehicle [9]: −79% | median change in Ki67 (CLL cell proliferation) vs vehicle [10]: −50% | median change in human CLL cells in the murine spleen (tumor burden) vs vehicle [11]: −33% | median change in CLL cells per μL of blood vs vehicle [12]: +0.76% | drug occupancy of murine BTK [13]: ≥ 90% | median change in auto-phosphorylation of BTK vs vehicle [14]: −31% | median change in phosphorylation of PLCγ2 vs vehicle [15]: −22% | median change in pS6 induction vs vehicle [16]: −35% | IC50 [17]: 5.1 nM | IC50 [18]: < 100 nM | IC50 [19]: […]

C=CC(=O)N1CCC[C@@H](n2nc(-c3ccc(Oc4ccccc4)cc3)c3c(N)ncnc32)C1 [ibrutinib, reference compound]
effective dose (CD69 expression) [3]: 2.9 mg/kg | IC50 [17]: 1.5 nM | IC50 values for all ten kinases with the conserved cysteine [20]: low nanomolar range
